Compounds with a hit are over-represented: about 3.5% of the library has one in this group of screens.
MrgX1 PAM – human MrgX1 positive allosteric modulation, primary screen; Q96LB2; MrgX1-HEK293, Fluo-4 calcium flux, FDSS; active compounds read high; B-score at 10 µM; 0.63% of 310,000 active; AID 588675;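 active = plate-corrected calcium response at least 3 library SD above typical, normal starting fluorescence, not activating the receptor alone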;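 also: compound read alongside a low EC10 to EC30 dose of BAM8-22 agonist; peak minus trough fluorescence over baseline measured at the second addition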
Target sequence (Q96LB2 whole entry, looked up): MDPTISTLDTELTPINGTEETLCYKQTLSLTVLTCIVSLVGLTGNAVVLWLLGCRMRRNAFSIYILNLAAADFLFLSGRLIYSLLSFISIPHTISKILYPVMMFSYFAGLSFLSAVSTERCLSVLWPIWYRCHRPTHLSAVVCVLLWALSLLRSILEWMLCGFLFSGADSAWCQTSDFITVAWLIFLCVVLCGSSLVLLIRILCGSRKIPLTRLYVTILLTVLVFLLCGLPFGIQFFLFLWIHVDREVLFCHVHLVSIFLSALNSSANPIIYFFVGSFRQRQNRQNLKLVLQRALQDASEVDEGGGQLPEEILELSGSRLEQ
MrgX1 antagonist – human MrgX1 receptor antagonism, primary screen; MRGX1-HEK293 calcium flux, Fluo-4, BAM8-22 antagonism; active compounds read low; B-score at 10 µM; 1.3% of 310,000 active; AID 588676;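 active = calcium-response B-score plate-corrected more than 3 library SD below zero, starting fluorescence within 5 deviations, no agonist response on first addition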;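 also: peak minus trough fluorescence over baseline after final BAM8-22 challenge near maximal dose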
RGS4 block – inhibitors of human RGS4; 0.45% of 310,000 active; HEK293 M3R/RGS4 inducible, Fluo-4 calcium flux; active compounds read high; triggered by carbachol at its EC20; P49798; B-score at 10 µM;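 active = B-score, a plate-corrected calcium signal, over three deviations above library mean, with baseline fluorescence within five deviations of library mean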;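 also: RGS4 expression induced by doxycycline in cells with stable M3 receptor; B-score is computed from the integrated fluorescence ratio over baseline after carbachol; higher B-score means a larger calcium signal and so more RGS4 inhibition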
Target sequence (P49798 whole entry, looked up): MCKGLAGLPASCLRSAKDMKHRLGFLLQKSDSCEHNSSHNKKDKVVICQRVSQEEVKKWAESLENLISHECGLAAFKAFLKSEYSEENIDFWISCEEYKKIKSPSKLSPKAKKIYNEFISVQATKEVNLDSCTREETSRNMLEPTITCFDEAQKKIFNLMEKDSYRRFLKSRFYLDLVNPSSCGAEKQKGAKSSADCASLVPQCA
RGS4 act – RGS4 potentiation or activation | HEK293 M3R/inducible RGS4, carbachol calcium flux Fluo4; active compounds read low | B-score at 10 µM | 0.92% of 310,000 active;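 active = B-score of the integrated calcium signal more than 4 SD below the library mean, with starting fluorescence not abnormally high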;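 also: negative B-score means reduced calcium response which marks RGS4 activation or potentiation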
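Material: M3R-expressing HEK293 line, RGS4 induced by doxycycline | Schedule: Overnight RGS4 induction, 30 min dye load 37 °C, 20 min compound RT | Measured by: Fluo4 fluorescence kinetic imaging of calcium | Read-out: Integrated calcium ratio converted to B score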
MrgX1 ag – agonists of human MrgX1 receptor; 0.44% of 310,000 active; MrgX1-HEK293 cells, Fluo-4 calcium fluorescence, agonist mode; active compounds read high; AID 588627; B-score at 10 µM; Q96LB2;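 active = calcium response B-score plate-corrected fluorescence ratio at least 3 library SD, with starting fluorescence B-score inside 5 SD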
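Material: HEK293 cells stably expressing human MrgX1 receptor | Quantity: 15,000 cells per well | Times: Cells plated overnight, dye loaded 0.5 h 37 °C, 0.5 h room temperature | Measured by: Kinetic Fluo-4 NW fluorescence of intracellular calcium | Control set: Positive and negative controls per plate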
RGS4 inh valid – validation of RGS4 inhibitors. shares compounds with RGS4 block. HEK293 M3R/RGS4, carbachol calcium Fluo-4 fluorescence; carbachol added at its EC20; 0 = buffer wells, 100 = carbachol control. calcium response, % at 10 µM. 65% of 1,700 active;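 active = duplicate-averaged calcium response above the buffer-only control mean plus 5 SD of those controls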;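 also: integrated fluorescence ratio F max minus min over baseline F0; higher response in RGS4-induced cells means RGS4 inhibition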
M3R Ca ctr – checks RGS4 inhibitor effects in non-induced HEK293 M3R cells; shares compounds with RGS4 block; carbachol calcium Fluo-4; submaximal (EC20) carbachol stimulus; buffer wells 0%, carbachol control wells 100%; activity (percent), % at 10 µM; 20% of 1,900 active; AID 493000; call rule not given here;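 also: RGS4 induction absent so cells express M3R without RGS4; higher means more calcium signal and flags a non-specific hit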
M3R basal Ca ctr – signal in non-induced cells without carbachol, RGS4 inhibitor counter-screen; shares compounds with RGS4 block; HEK293 M3R/RGS4 non-induced, Fluo-4 calcium, no carbachol; normalised: buffer wells 0%, carbachol wells 100%; AID 493001; 22% of 1,900 active; calcium response (agonist-mode artifact), % at 10 µM;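 active = duplicate-averaged calcium rise in uninduced cells above buffer wells' mean plus 5 SD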
An asterisk follows results filed as active; i = inactive; nt = no result given.

SMILES | MrgX1 PAM | MrgX1 antagonist | RGS4 block | RGS4 act | MrgX1 ag | RGS4 inh valid | M3R Ca ctr | M3R basal Ca ctr
CC(=O)SC(C[N+](=O)[O-])c1cn(C(C)=O)c2ccccc12 (configuration not stated) | i | i | 16* | i | 39* | 63%* | 29%* | 34%*
COc1ccc(NC(=O)c2cccc(NC3=NC4CS(=O)(=O)CC4S3)c2)cc1Cl (configuration not stated) | i | i | i | i | i | nt | nt | nt
COc1cc(/C=N/NC(=O)C23CC4CC(CC(C4)C2)C3)cc(Br)c1O | i | i | i | i | i | nt | nt | nt
CCOCCCn1c(SCC(=O)Nc2oc(C)c3c(C)n[nH]c(=O)c23)nnc1-c1ccncc1 | i | i | i | i | i | nt | nt | nt
CCCCc1nnc(NC(=O)c2oc3ccccc3c2C)s1 | i | i | i | i | i | nt | nt | nt
N=c1n(Cc2ccc(Cl)cc2)c2ccccc2n1CC(O)COc1ccccc1 (configuration not stated) | i | i | i | i | i | nt | nt | nt
c1ccc(OCCOCCN2CCN(C(c3ccccc3)c3ccccc3)CC2)cc1 | i | i | i | i | i | nt | nt | nt
CC(C)Oc1ccc(C(=O)/C=C2/C(=O)Nc3ccccc32)cc1 | i | i | 5.1* | i | i | 10%* | 72%* | i
CCc1cccc(NC(=O)C2CC2c2ccccc2)c1 (configuration not stated) | i | i | i | i | i | nt | nt | nt
O=C1COc2ccc(C(=O)CCl)cc2N1 | i | i | 13* | i | i | 66%* | 58%* | 9.5%*
COc1cccc(CNc2nc(-c3cccnc3)nc3ccccc23)c1 | i | i | i | i | i | nt | nt | nt
O=C(Nc1cccc(Cl)c1)Nc1nnc(CC2=CCCCC2)s1 | i | i | 10* | i | i | 5.5%* | i | i
CCOC(=O)c1c(N)sc2c(OCC)c(Br)ccc12 | i | i | i | i | i | nt | nt | nt
Fc1ccccc1CN1CCCC(NC2CCC2)C1 (configuration not stated) | i | i | 6.9* | i | i | 8.0%* | i | i
COc1cc(/C=C2/C(=O)NN(c3cccc(C)c3)C2=O)ccc1OC(=O)c1ccco1 | i | i | 6.8* | i | i | 16%* | 31%* | i
CC1SC(=S)N(c2ccc(N(C)C)cc2)C1=O (configuration not stated) | i | i | i | i | i | nt | nt | nt
COc1cccc(NC(=O)COc2ccc(C)cc2)c1 | i | i | nt | nt | i | nt | nt | nt
CCOc1ccc(C2C(C#N)=C(N)Oc3cc(O)ccc32)cc1OCC (configuration not stated) | i | i | i | i | i | nt | nt | nt
CCOC(=O)C1CCCN(Cc2cc(=O)oc3cc(C)ccc23)C1 (configuration not stated) | i | i | i | i | i | i | i | 10%*
Cc1ccc(N2C(=O)[C@@H]3C(C(=O)C(c4ccccc4)c4ccccc4)=NN[C@@H]3C2=O)cc1 | i | i | 7.2* | i | i | 29%* | 102%* | i
COc1cc(/C=C(/C(=O)c2cccs2)c2nc3ccccc3[nH]2)cc(OC)c1O | i | i | 22* | i | i | 88%* | 41%* | i
Cn1cc(/C=N/n2cnc3sc4c(c3c2=O)CCCC4)c2ccccc21 | i | i | i | i | i | nt | nt | nt
Cc1nc2ccccc2c2oc(C(=O)N3CC(C)CC(C)C3)cc12 (configuration not stated) | i | i | i | i | i | nt | nt | nt
COc1ccc(S(=O)(=O)Nc2ccc(O)c3ccccc23)cc1 | i | i | 6.8* | i | i | 10%* | i | i
Cc1ccc(S(=O)(=O)NC(C(=O)Oc2ccc3c(C)c(Cl)c(=O)oc3c2)c2ccccc2)cc1 (configuration not stated) | i | i | i | i | i | nt | nt | nt
SMILES | MrgX1 PAM | MrgX1 antagonist | RGS4 block | RGS4 act | MrgX1 ag | RGS4 inh valid | M3R Ca ctr | M3R basal Ca ctr
O=C/C=C/c1coc2ccc3ccccc3c2c1=O | i | i | 15* | i | i | 13%* | 36%* | i
CCCC(O)(CCN1CCOCC1)c1ccc(Cl)cc1 (configuration not stated) | i | i | i | i | i | nt | nt | nt
CCCCCc1cc(O)c2c(C)cc(=O)oc2c1 | i | i | i | i | i | nt | nt | nt
COc1ccc(S(=O)(=O)Nc2cccc(F)c2)cc1C | i | i | i | i | i | nt | nt | nt
CCCCCn1nc(C(=O)OCC(=O)c2c(N)n(C)c(=O)n(C)c2=O)c2ccccc2c1=O | i | i | i | i | i | nt | nt | nt
Cc1cccc(/C(N)=N/OC(=O)c2ccc(Br)o2)c1 | i | i | 5.2* | i | i | i | i | i
C=CCN1C=C2C(=O)C(C)(OC(=O)c3ccc(OC)cc3)C(=O)C(c3ccco3)=C2C=C1CCCC (configuration not stated) | i | i | i | i | i | i | i | i
CCCn1c(/N=C/c2c[nH]c3ccccc23)nc2ccccc21 | i | i | 5.1* | i | i | 8.0%* | i | i
OC(CN1CCOCC1)Cn1c2ccccc2c2ccccc21 (configuration not stated) | i | i | i | i | i | nt | nt | nt
CNS(=O)(=O)c1cccc(C(=O)NCC(c2ccco2)N(C)C)c1 (configuration not stated) | i | i | i | i | i | nt | nt | nt
Cn1c(OCc2ccco2)nc2c1c(=O)n(Cc1ccc(Cl)c(Cl)c1)c(=O)n2C | i | i | 5.9* | i | i | 6.5%* | i | i
Cc1ccc(CN(C)C(=O)C2CCC(=O)N(CCc3ccccc3)C2)o1 (configuration not stated) | nt | nt | i | i | nt | nt | nt | nt
Cc1c(N=NC2=C(O)CC(C)(C)CC2=O)cc2c(c1[N+](=O)[O-])C(C)(C)CC2(C)C | i | i | 7.4* | i | i | 28%* | i | i

Compound activity: PubChem, Johns Hopkins Ion Channel Center
